Assay results as given in ChEMBL document CHEMBL5705891, “Small-molecule kinase inhibitors provide insight into Mps1 cell cycle function” (Nat Chem Biol, 2010).
One block for each compound: values may come before it. Active and inactive are the calls of the source. The rule behind the calls is not given here.

Legend:
[1] = molecular target: Serine/threonine-protein kinase RIO1 (Homo sapiens) (UniProt Q9BRS2); experiment: Inhibition of RIOK1 (unknown origin) assessed as residual enzyme activity at 10 uM by Ambit kinase binding assay relative to control
[2] = molecular target: Serine/threonine-protein kinase tousled-like 2 (Homo sapiens) (UniProt Q86UE8); experiment: Inhibition of TLK2 (unknown origin) assessed as residual enzyme activity at 10 uM by Ambit kinase binding assay relative to control
[3] = molecular target: TRAF2 and NCK-interacting protein kinase (Homo sapiens) (UniProt Q9UKE5); experiment: Inhibition of TNIK (unknown origin) assessed as residual enzyme activity at 10 uM by Ambit kinase binding assay relative to control
[4] = molecular target: Death-associated protein kinase 1 (Homo sapiens) (UniProt P53355); experiment: Inhibition of DAPK1 (unknown origin) assessed as residual enzyme activity at 10 uM by Ambit kinase binding assay relative to control
[5] = molecular target: Serine/threonine-protein kinase pim-1 (Homo sapiens) (UniProt P11309); experiment: Inhibition of PIM1 (unknown origin) assessed as residual enzyme activity at 10 uM by Ambit kinase binding assay relative to control
[6] = molecular target: Ribosomal protein S6 kinase alpha-5 (Homo sapiens) (UniProt O75582); experiment: Inhibition of RPS6KA5 kinase domain 2 (unknown origin) assessed as residual enzyme activity at 10 uM by Ambit kinase binding assay relative to control
[7] = molecular target: Bone morphogenetic protein receptor type-2 (Homo sapiens) (UniProt Q13873); experiment: Inhibition of BMPR2 (unknown origin) assessed as residual enzyme activity at 10 uM by Ambit kinase binding assay relative to control
UTRM10 = experiment: Inhibition of hyperphosphorylation of LAP-tagged Mps1 M602Q mutant (unknown origin) expressed in UTRM10 cells (unknown origin) measured after 90 mins by immunoblot analysis; format: cell-based; conditions: Homo sapiens
A549 [8] = experiment: Antiproliferative activity against human A549 cells at 10 uM measured after 96 hrs in presence of Z-VAD-FMK by Syto60 staining based assay; format: functional, cell-based
HCT-116 [9] = experiment: Induction of apoptosis in human HCT-116 cells assessed as increase in cleaved PARP level at 5 to 10 uM measured for 24 to 48 hrs in presence of Z-VAD-FMK by immunoblot analysis; format: functional, cell-based; conditions: dose 5-10 µM, time 24-48 hrs
TERT-RPE1 = experiment: Induction of aneuploidy in human TERT-RPE1 cells assessed as frequency of non-disjunction events per cell at 10 uM treated for 24 hrs by karyo-typing analysis (reference value: 0.1); format: functional
Summary of the method: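 Asynchronous cells were exposed to 10 μM compound for 24 h. Medium was then replaced with medium containing 100 ng/mL colcemid for 2 h to arrest cells in metaphase, after which cells were harvested and karyotyped.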

U2OS [10] = experiment: Reversal of paclitaxel-induced mitotic arrest in human U2OS cells assessed as Ser10 phosphorylated Histone H3-positive 4c population at 10 uM incubated for 16 hrs by flow cytometry (reference value: 25 %); format: functional
HCT-116 [11] = experiment: Cytotoxicity against human HCT-116 cells assessed as loss of cell viability at 5 to 10 uM incubated for 10 days by crystal violet staining based assay; format: functional; conditions: dose 5-10 µM, time 10.0 day
Summary of the method: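 Colony outgrowth: cells plated at 200 cells per 60-mm dish, exposed to compound or DMSO vehicle and stained with crystal violet after 10 days. HCT116 grown in McCoy's 5A; A549 and HeLa in DMEM; hTERT-RPE1 in DMEM/F-12. All media had 10% FBS and penicillin/streptomycin, 37°C, 5% CO2. Quantified from 3 independent experiments, mean + SD, Student's t test.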

[12] = molecular target: Mitogen-activated protein kinase 1 (Homo sapiens, UniProt P28482); experiment: Binding affinity to ERK2 (unknown origin) assessed as dissociation constant by Ambit kinase binding assay
[13] = molecular target: Insulin receptor-related protein (Homo sapiens, UniProt P14616); experiment: Inhibition of INSRR (unknown origin) assessed as residual enzyme activity at 10 uM by Ambit kinase binding assay relative to control
HeLa S3 [14] = experiment: Reversal of nocodazole-induced mitotic arrest in human HeLa S3 cells expressing histone H2B-GFP assessed as DNA decondensation at 10 uM measured for 20 to 60 mins by immunofluorescence analysis; format: functional, cell-based; conditions: time 20-60 min
Summary of the method: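 HeLa S3 H2B-GFP cells were held in nocodazole (200 ng·ml⁻¹) with or without inhibitor. Mitotic exit was scored as DNA decondensation and nuclear envelope reassembly, imaged every 5 min (60X objective); 150 cells counted per population.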

U2OS [15] = experiment: Induction of premature entry into anaphase in thymidine-treated human U2OS cells expressing H2B-GFP and Plk4 overexpression measured for 30 mins by time lapse imaging analysis relative to control; format: functional; conditions: 0.5 h
Summary of the method: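 Doxycycline-inducible Plk4 U2OS cells expressing H2B-GFP were blocked with thymidine for 18 hrs and released into doxycycline (2 μg·ml⁻¹) for 10 hrs. A second 18-hr thymidine block followed, then release for 6 hrs before 5 μM inhibitor, with or without Plk4 induction. Cells were imaged by time-lapse at 37°C, 5% CO₂, timed from NEBD, and bipolar versus multipolar anaphases were scored. Values are mean ± SD of 3 independent experiments.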

[16] = molecular target: Myosin-IIIb (Homo sapiens) (UniProt Q8WXR4); experiment: Inhibition of MYO3B (unknown origin) assessed as residual enzyme activity at 10 uM by Ambit kinase binding assay relative to control
U2OS [17] = experiment: Reversal of nocodazole-induced mitotic arrest in human U2OS cells assessed as Ser10 phosphorylated Histone H3-positive 4c population at 5 uM incubated for 16 hrs by flow cytometry (reference value: 94 %); format: functional
HCT-116 [18] = experiment: Antiproliferative activity against human HCT-116 with p53-/- cells at 10 uM incubated for 4 days by Syto60 staining based assay; format: functional, cell-based; conditions: time 4.0 day
Summary of the method: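 Proliferation read by Syto60 nucleic acid stain fluorescence (excitation 635 nm, emission 695 nm) after treatment for up to 96 h. Each time point normalized to its DMSO control. Mean ± SD from 4 independent experiments. Cells kept at 37°C, 5% CO2 in 10% FBS-supplemented medium.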

HeLa S3 [19] = experiment: Effect on thymidine-treated human HeLa S3 cell populations after one cell doubling at 10 uM incubated for 4 hrs followed by thymidine release by immunofluorescence imaging analysis; format: functional, cell-based
A549 [20] = experiment: Antiproliferative activity against human A549 cells at 10 uM incubated for 4 days by Syto60 staining based assay; format: functional, cell-based; conditions: time 4.0 day
HCT-116 [21] = experiment: Antiproliferative activity against human HCT-116 cells with p53+/+ at 10 uM measured after 96 hrs in presence of Z-VAD-FMK by Syto60 staining based assay; format: functional, cell-based
Insulin receptor = Insulin receptor (Homo sapiens, UniProt P06213); experiment: Inhibition of INSR (unknown origin) assessed as residual enzyme activity at 10 uM by Ambit kinase binding assay relative to control
[22] = molecular target: Protein-tyrosine kinase 2-beta (Homo sapiens, UniProt Q14289); experiment: Binding affinity to PYK2 (unknown origin) assessed as dissociation constant by Ambit kinase binding assay
[23] = molecular target: Insulin-like growth factor 1 receptor (Homo sapiens, UniProt P08069); experiment: Inhibition of IGF1R (unknown origin) assessed as residual enzyme activity at 10 uM by Ambit kinase binding assay relative to control
Chain of Insulin-like growth factor 1 receptor (P08069 31-736 limits assumed): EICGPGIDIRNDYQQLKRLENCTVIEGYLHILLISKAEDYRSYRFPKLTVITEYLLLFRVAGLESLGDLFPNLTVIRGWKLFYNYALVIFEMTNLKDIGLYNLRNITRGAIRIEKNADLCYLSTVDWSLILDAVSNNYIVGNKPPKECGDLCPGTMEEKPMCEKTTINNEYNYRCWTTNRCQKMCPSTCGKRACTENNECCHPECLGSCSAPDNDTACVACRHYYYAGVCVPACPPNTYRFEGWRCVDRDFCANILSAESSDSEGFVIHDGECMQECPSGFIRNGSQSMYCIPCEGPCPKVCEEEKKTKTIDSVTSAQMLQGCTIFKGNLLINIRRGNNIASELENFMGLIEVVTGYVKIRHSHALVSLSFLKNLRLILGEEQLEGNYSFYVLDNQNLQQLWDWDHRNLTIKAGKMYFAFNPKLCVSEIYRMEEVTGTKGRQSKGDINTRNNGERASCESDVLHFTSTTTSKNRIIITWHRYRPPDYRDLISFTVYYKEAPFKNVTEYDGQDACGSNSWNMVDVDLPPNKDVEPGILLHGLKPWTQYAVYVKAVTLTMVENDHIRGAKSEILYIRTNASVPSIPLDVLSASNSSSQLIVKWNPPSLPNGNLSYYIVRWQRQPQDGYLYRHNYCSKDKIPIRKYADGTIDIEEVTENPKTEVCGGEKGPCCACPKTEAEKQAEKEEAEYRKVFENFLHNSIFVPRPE
Chain of Insulin-like growth factor 1 receptor (P08069 741-1367 limits assumed): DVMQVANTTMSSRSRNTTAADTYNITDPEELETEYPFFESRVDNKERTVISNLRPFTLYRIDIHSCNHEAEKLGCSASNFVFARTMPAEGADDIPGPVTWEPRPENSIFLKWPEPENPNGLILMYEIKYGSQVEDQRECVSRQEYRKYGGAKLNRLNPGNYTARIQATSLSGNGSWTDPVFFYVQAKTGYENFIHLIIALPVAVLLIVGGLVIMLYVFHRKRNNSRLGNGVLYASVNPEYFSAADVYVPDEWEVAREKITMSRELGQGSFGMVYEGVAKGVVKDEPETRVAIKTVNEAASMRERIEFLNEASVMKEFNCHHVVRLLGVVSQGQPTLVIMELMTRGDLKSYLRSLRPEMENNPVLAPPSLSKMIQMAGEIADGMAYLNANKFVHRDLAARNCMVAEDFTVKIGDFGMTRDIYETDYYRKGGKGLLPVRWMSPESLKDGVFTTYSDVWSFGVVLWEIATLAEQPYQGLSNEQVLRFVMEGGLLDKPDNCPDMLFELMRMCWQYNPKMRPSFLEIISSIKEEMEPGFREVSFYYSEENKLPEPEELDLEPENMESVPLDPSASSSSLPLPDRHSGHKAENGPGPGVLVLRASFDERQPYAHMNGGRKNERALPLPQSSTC

Chain of Insulin receptor (P06213 28-758 limits assumed): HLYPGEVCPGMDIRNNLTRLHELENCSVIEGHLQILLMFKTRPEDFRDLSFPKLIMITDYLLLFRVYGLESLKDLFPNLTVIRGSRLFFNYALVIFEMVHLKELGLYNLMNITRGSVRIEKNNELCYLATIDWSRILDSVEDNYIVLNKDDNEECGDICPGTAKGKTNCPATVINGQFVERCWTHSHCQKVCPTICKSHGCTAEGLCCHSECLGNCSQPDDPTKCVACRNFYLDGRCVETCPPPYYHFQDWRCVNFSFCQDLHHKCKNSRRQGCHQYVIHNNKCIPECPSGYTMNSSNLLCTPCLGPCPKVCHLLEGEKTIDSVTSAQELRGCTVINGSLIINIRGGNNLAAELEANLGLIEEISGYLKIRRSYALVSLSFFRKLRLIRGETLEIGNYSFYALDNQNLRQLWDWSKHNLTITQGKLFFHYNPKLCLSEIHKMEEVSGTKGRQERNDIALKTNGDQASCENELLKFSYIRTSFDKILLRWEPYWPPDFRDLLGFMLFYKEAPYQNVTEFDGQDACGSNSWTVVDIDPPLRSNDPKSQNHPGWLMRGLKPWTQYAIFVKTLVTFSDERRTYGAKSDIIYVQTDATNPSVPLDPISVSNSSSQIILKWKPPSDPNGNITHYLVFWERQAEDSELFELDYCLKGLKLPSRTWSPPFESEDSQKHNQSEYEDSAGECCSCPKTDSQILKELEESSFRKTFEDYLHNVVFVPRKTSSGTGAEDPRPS
Chain of Insulin receptor (P06213 763-1382 limits assumed): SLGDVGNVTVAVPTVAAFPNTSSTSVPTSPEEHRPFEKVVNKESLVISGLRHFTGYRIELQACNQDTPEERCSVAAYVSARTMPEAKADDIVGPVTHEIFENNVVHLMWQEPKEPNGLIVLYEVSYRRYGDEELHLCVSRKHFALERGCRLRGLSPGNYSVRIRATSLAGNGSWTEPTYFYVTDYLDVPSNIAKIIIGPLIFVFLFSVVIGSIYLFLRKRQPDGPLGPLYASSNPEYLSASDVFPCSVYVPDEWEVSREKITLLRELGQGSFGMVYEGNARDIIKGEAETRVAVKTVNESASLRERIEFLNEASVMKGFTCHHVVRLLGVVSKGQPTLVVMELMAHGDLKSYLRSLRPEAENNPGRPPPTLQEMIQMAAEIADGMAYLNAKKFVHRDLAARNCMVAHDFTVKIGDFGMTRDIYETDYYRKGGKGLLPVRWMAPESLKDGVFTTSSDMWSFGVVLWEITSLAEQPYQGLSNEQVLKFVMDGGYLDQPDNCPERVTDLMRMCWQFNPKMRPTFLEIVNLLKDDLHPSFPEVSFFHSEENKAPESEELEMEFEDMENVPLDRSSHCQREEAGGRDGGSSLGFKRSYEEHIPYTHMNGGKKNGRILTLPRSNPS
Chain of TRAF2 and NCK-interacting protein kinase (Homo sapiens) (Q9UKE5 whole entry, looked up): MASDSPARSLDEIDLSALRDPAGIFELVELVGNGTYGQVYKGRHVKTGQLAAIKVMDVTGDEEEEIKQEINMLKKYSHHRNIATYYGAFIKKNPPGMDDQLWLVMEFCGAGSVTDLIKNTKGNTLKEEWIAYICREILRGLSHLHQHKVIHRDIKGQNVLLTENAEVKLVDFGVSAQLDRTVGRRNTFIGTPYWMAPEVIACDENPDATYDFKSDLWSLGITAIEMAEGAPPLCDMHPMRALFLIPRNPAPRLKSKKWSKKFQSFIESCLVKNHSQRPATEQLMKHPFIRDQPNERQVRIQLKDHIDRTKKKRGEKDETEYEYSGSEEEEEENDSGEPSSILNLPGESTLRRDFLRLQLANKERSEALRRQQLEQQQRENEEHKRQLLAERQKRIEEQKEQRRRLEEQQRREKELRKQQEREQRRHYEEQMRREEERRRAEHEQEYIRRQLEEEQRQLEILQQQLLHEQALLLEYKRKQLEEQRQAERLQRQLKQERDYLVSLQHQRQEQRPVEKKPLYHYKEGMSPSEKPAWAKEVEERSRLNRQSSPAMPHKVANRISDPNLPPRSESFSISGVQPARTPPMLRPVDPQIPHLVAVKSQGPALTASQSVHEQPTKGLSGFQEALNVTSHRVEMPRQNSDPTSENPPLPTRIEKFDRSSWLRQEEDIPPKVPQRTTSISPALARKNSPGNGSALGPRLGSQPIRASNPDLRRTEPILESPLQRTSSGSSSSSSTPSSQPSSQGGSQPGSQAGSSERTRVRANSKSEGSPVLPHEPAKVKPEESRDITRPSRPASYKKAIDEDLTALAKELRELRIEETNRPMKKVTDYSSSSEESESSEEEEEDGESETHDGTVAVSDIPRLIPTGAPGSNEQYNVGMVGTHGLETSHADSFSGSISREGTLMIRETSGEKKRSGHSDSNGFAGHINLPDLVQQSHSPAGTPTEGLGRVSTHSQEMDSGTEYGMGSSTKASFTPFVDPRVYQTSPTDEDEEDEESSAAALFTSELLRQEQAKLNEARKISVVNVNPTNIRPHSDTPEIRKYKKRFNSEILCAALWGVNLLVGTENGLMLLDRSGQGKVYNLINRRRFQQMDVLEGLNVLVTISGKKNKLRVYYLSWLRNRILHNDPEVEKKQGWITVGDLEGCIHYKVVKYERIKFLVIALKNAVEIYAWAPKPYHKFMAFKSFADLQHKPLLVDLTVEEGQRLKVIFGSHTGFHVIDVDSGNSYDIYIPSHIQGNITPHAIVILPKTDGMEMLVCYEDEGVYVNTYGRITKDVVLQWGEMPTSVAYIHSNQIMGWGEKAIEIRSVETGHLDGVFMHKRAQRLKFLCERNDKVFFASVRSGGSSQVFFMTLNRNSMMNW
Chain of Serine/threonine-protein kinase RIO1 (Homo sapiens) (Q9BRS2 whole entry): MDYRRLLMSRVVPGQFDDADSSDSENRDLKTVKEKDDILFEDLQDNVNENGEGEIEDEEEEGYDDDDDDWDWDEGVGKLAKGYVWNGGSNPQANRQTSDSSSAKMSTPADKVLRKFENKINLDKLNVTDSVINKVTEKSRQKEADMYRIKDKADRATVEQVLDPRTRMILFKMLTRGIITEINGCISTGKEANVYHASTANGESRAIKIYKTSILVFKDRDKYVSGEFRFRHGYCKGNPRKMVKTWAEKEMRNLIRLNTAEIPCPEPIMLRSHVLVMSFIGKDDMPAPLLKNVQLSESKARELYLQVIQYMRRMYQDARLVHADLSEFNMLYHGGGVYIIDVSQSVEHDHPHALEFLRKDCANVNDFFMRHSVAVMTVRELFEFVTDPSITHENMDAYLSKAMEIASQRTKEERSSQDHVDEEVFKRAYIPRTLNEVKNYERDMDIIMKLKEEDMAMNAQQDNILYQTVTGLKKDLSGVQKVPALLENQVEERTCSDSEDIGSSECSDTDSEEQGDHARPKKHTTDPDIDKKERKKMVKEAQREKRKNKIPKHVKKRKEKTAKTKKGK
Chain of Serine/threonine-protein kinase pim-1 (Homo sapiens) (P11309 whole entry, looked up, the tested form may be a part): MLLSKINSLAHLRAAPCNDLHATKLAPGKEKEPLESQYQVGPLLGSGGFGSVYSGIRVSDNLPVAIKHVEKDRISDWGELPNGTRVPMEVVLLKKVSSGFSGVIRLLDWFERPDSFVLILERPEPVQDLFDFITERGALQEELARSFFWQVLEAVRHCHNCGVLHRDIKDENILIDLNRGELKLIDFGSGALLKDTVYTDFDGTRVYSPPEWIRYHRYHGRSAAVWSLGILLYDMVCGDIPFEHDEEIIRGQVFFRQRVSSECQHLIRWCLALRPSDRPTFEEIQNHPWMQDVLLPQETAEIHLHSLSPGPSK

Activity [1]: 10%
Activity [2]: 30%
Activity [3]: 18%
Activity [5]: 24%
Activity [6]: 12%
Activity [7]: 15%
Compound: O=C1c2ccccc2-c2n[nH]c3cccc1c23
Activity [4]: 1.4%

Kd [12]: 2900 nM
Activity [13]: 2%
Activity [16]: 28%
Activity (Insulin receptor): 0.15%
Kd [22]: 280 nM
Activity [23]: 0.9%
Compound: COc1cc(N2CCC(O)CC2)ccc1Nc1cc(Nc2ccccc2S(=O)(=O)C(C)C)c2cc[nH]c2n1
inhibition (UTRM10): inactive
Activity (A549 [8]): Active
Activity (HCT-116 [9]): inactive
Activity (TERT-RPE1): 3.3
Activity (U2OS [10]): 1%
Activity (HCT-116 [11]): Active
Activity (HeLa S3 [14]): Active
Activity (U2OS [15]): ~60%
Activity (U2OS [17]): 8%
Activity (HCT-116 [18]): Active
Activity (HeLa S3 [19]): inactive
Activity (A549 [20]): Active
Activity (HCT-116 [21]): Active
